Experimental data of several laboratories.
Lines come from different studies, so protocols differ.
Target: Mitogen-activated protein kinase kinase kinase 19 (MAP3K19, Homo sapiens, UniProt Q56UN5)
Sequence (Q56UN5 1-1328, as in one of the studies): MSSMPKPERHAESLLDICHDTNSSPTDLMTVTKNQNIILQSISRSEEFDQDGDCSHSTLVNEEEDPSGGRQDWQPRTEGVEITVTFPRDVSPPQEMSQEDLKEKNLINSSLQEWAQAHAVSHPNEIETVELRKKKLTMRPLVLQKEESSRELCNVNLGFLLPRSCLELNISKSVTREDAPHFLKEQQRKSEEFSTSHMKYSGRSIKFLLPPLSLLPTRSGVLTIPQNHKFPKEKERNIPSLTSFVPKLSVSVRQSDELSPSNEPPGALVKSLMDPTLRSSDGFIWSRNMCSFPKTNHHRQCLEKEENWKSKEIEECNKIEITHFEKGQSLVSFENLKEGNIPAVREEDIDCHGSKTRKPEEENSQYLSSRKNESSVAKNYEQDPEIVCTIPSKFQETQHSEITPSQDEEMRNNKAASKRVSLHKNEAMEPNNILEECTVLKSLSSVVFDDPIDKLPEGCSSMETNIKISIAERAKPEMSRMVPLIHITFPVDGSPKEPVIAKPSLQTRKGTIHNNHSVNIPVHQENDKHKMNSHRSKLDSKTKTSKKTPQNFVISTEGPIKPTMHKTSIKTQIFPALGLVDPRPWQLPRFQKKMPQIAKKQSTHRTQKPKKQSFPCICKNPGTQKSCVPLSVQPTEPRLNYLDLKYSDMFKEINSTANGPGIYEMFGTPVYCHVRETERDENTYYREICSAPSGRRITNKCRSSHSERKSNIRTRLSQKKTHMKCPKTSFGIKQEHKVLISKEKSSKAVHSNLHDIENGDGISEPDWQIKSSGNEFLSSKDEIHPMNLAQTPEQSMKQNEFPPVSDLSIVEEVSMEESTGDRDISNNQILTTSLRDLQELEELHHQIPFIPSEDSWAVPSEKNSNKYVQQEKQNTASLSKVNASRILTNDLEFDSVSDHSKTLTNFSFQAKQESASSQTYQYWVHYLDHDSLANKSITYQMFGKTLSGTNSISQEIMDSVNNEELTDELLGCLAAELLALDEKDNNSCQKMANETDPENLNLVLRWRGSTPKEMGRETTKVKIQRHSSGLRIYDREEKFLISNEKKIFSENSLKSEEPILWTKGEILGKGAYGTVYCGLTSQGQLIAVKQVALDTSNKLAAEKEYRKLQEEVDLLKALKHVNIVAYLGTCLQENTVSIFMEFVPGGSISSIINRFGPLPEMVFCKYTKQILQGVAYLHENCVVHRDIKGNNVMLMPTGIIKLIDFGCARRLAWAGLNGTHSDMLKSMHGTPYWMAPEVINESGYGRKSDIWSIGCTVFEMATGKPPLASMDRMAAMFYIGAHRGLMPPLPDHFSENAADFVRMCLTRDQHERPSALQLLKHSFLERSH

SMILES | effect on | method | concentration | remaining binding
CC(=O)N1CCC(c2ccc(C(=O)NC3=NCCN3)cc2C(F)(F)F)CC1 | cell-free assay | competition with immobilised ligand | 1 µM | 100%
CN(C)c1nccc(-c2cnc3ncccn23)n1 | binding |  | 1 µM | 79%
O=C(NCCCN1CCOCC1)c1ccc(Nc2nccc(-c3cc4ccccc4s3)n2)cc1 | binding | competition with immobilised ligand | 1 µM | 0.1%
Cc1cc(C)c(-n2ccn3nc(-c4cccnc4)cc23)cc1NC(=O)c1cc(C#N)cc(S(F)(F)(F)(F)F)c1 | cell-free assay | competition with immobilised ligand | 0.1 µM | 99.5%
O=C(c1ccc(Nc2nccc(-c3cc4ccccc4s3)n2)cc1)N1CCC(N2CCCC2)CC1 | binding | competition with immobilised ligand | 1 µM | 0%
Cc1cc(-n2nc(Cc3cc(F)cc(C(F)(F)F)c3)nc2C)ccc1C(N)=O | cell-free assay | competition with immobilised ligand | 1 µM | 98%
C[C@@H]1CCN(c2nccc(-c3cnn4ncccc34)n2)C1 | binding |  | 1 µM | 79%
COc1ncc2cc3ccccc3nc2c1C#N | cell-free assay | competition with immobilised ligand | 5 µM | 81%
O=C(c1ccc(Nc2ncc(Cl)c(-c3cc4ccccc4s3)n2)cc1)N1CCC(N2CCCC2)CC1 | binding | competition with immobilised ligand | 1 µM | 0%
CNC(=O)[C@@H]1CC[C@@H](n2c(-c3ccc4cnccc4c3)nc3ccc(C(=O)NCc4cccc(C(N)=O)c4)cc32)C1 | binding | competition with immobilised ligand | 1 µM | 100%
O=C(Nc1c[nH]nc1C(=O)NC1CCNCC1)c1cc(F)cc(F)c1 | binding | competition with immobilised ligand | 1 µM | 100%
COc1cnc(Nc2cccc(S(N)(=O)=O)c2)nc1N1CCN(c2ccccc2)CC1 | binding | competition with immobilised ligand | 1 µM | 71%
CN(c1nccc(-c2cnn3ncccc23)n1)C1CC1 | binding |  | 1 µM | 99%
C=CC(=O)N1CCC(C(=O)NCC(=O)N2CCN(c3nc(-c4cnc(N)nc4C(F)F)nc(N4CCOCC4)n3)CC2)CC1 | binding | competition with immobilised ligand | 1 µM | 42%
CN(C)c1nccc(-c2cnn3ncccc23)n1 | binding |  | 1 µM | 50%
Cc1nc(N2CC[C@@H](O)C2)ncc1-c1cc(C(F)(F)F)cc2[nH]ncc12 | binding | competition with immobilised ligand | 1 µM | 67%
N[C@@H]1CCN(c2nccc(-c3cnn4ncccc34)n2)C1 | binding |  | 1 µM | 76%
Cc1nc(C2CCN(C(=O)c3ccc(OC(F)(F)F)cc3N)CC2)c2ncc(N3CCN(C)CC3)cc2n1 | cell-free assay | competition with immobilised ligand | 1 µM | 79%
COc1ccnn2ncc(-c3ccnc(N(C)C)n3)c12 | binding |  | 1 µM | 54%
CO[C@H]1CC[C@H](CNc2ccc(S(=O)(=O)NC(=O)c3ccc(N4CCN(CC5=C(c6ccc(Cl)cc6)CC(C)(C)CC5)CC4)cc3Oc3cnc4[nH]ccc4c3)cc2[N+](=O)[O-])CC1 | cell-free assay | competition with immobilised ligand | 1 µM | 64%
